Drawing on PubChem BioAssay AID1235 (PCMD, 2008), this text covers inhibition for 64 compounds.

In all, about 62,000 compounds went through this assay and about 50 (0.08%) were called active.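 How the source made its calls: active means inhibition above 30% in each of the two pooled mixtures holding the compound, so the lower value exceeds 30%; inactive means the rest.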 Many of the other results were omitted from the sample, so actives are more common in it than they were.

This test is described as follows: alternative complement pathway inhibitors, primary screen, biochemical, ELISA, human serum, orthogonally pooled compounds (AID 1235).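 Further: 0% = serum in Mg-EGTA without compound and 100% = EDTA serum blank.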 The note with it: LPS-coated ELISA, C3 deposition, tested in compound mixtures, at 5 µM, stronger effect = higher value. The gist of the method:
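Test system – human serum alternative complement pathway, C3 deposition on LPS-coated wells · Buffer or medium – diluted human serum in Mg2+-EGTA GVB++ · Compound dosing – 5 µM each compound, pools of ten, 50 µM per pool · Schedule – 1 h serum-compound exposure at 37 °C · Measured by – Anti-C3 ELISA, OD 450 nm · Read-out basis – percent inhibition of C3 deposition onto LPS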
Regarding `Cc1nc(Nc2ccc3c(c2)OCCO3)c2nnn(Cc3ccccc3Cl)c2n1`, the inhibition was 1.64% (inactive).

As to `CCOC(=O)c1ccc(N2C(=O)CC(N3CCC(C(=O)OCC)CC3)C2=O)cc1` (centres undefined), the inhibition was -0.58% (inactive).

With `CC(=O)NC(Cc1ccc(F)cc1)C(=O)O` (centres undefined), the inhibition is 10.5% (inactive).

For `CC(C)(C)c1cc(CN2CCN(CCC#N)CC2)cc(C(C)(C)C)c1O`, the inhibition is -7.06% (inactive).

With `CCCN1CC=C2C(C#N)=C(N)C(C#N)(C#N)C(c3cc(OC)ccc3OC)C2C1` (centres undefined), the inhibition is -5.21% (inactive).

Consider `COCCCNC(=O)CSc1nc2ccc(N3CCOCC3)cc2c(=O)n1CCc1ccccc1`, for which the inhibition was 22.2% (inactive).

Turning to `CCOC(=O)Cn1c(=O)oc2cc(S(=O)(=O)NCC3CCCO3)ccc21` (centres undefined), the inhibition was 15% (inactive).

Consider `CSCCC(NC(=O)C1CCC(C)CC1)C(=O)NCc1ccco1` (centres undefined), for which the inhibition was 11.6% (inactive).

As for `COC(=O)c1ccc(CN(c2ccccc2OC)S(=O)(=O)c2cccs2)o1`, the inhibition is -0.725% (inactive).

Regarding `Cc1ccc(C2CC(c3cccc(Br)c3)n3nc(N)nc3N2)cc1` (centres undefined), the inhibition was 11.6% (inactive).

With `CCC1C(C#N)=C(SC)NC2=C1C(=O)CC(C)(C)C2` (centres undefined), the inhibition was 29.5% (inactive).

As for `Fc1ccccc1OCCSc1nc2ccccc2o1`, the inhibition was -8.88% (inactive).

For the compound `CCOc1ccccc1NC(=O)CCc1ccc(C)o1`, the inhibition was 9.69% (inactive).

As for `CC(C)OCCCNC(=O)C1CC(=O)N(C2CCCCCCC2)C1` (centres undefined), the inhibition is 16.3% (inactive).

In the case of `CCCOc1ccccc1-c1nc(SCCC(=O)O)n[nH]1`, the inhibition was 24% (inactive).

`CCS(=O)(=O)N1CCCC(C(=O)NCc2ccc(C)cc2)C1` (centres undefined): the inhibition was 13.3% (inactive).

On to `FC(F)(F)c1nnc2sc(-c3ccco3)nn12`, for which the inhibition was 7.12% (inactive).

As for `CCN(CC)c1ccc(C(=O)OCC(=O)c2ccco2)cc1`, the inhibition is -18.9% (inactive).

For the compound `Cc1occc1C(=O)Nc1nnc(C2CCCCC2)s1`, the inhibition is 9.21% (inactive).

For `O=C(NCCCN1CCN(c2ccccc2F)CC1)C1CCC(=O)N1C1CCCCC1` (centres undefined), the inhibition was 1.73% (inactive).

Turning to `CCOC(=O)C1CCN(C(=O)CSc2cc(=O)n(C)c3ccccc23)CC1`, the inhibition was 7.27% (inactive).

As for `CCc1nnc(NC(=O)CSc2nnc(-c3ccncc3)n2Cc2ccccc2)s1`, the inhibition was 6.79% (inactive).

On to `CN(C(=O)COc1nnc(-c2cccs2)c(-c2cccs2)n1)c1ccccc1`, for which the inhibition was 7.72% (inactive).

On to `COc1ccc2c(Cl)c(-c3nnco3)sc2c1`, for which the inhibition is 9.28% (inactive).

On to `c1ccc(-n2ncc3c2ncn2c(C4CCCCC4)nnc32)cc1`, for which the inhibition was 14.3% (inactive).

As to `CCCN1C2=C(C(=O)CCC2)C(c2ccc(O)c(Br)c2)C2=C1CCCC2=O`, the inhibition is 3.41% (inactive).

Turning to `CS(=O)(=O)N(CC(=O)NCc1ccco1)c1ccc2c(c1)OCO2`, the inhibition is -0.135% (inactive).

Regarding `CCCCn1c(SCc2ncc(-c3ccccc3)o2)nc2cc(S(N)(=O)=O)ccc21`, the inhibition was 20.9% (inactive).

As to `Cc1ccsc1C(C(=O)NC1CCCCC1)N(C(=O)Cc1cccs1)C1CC1` (centres undefined), the inhibition is -3.39% (inactive).

Take `COc1ccc(-c2nnn(CC(=O)N(CCO)C(C(=O)NC3CCCC3)c3ccc(F)cc3)n2)cc1` (centres undefined): the inhibition was 3.14% (inactive).

Take `CCOc1ccc(NC(=O)CC2NCCNC2=O)cc1` (centres undefined): the inhibition was 2.46% (inactive).

Take `Cc1nc2nc(CSc3nc4ccccc4s3)cc(=O)n2[nH]1`: the inhibition was 8.57% (inactive).

On to `O=C(N1CCOCC1)N(Cc1ccccc1)c1ccccn1`, for which the inhibition is -5.66% (inactive).

For `O=C(NCc1ccc2c(c1)OCO2)C1CCCN(S(=O)(=O)c2cccs2)C1` (centres undefined), the inhibition was 7.05% (inactive).

Consider `Clc1ccc(CSc2nnc([C@@H]3CCCN3)o2)cc1`, for which the inhibition was 13.7% (inactive).

Consider `O=C(c1cc(-c2ccc(O)cc2)on1)N1CCCc2ccccc21`, for which the inhibition was 9.64% (inactive).

As to `Cc1ccc(-c2nnn(CC(=O)N(CCO)C(C(=O)NC(C)(C)C)c3ccncc3)n2)cc1` (centres undefined), the inhibition was 9.36% (inactive).

Take `Cc1cccc(N=C2NC(=O)CS2)c1C`: the inhibition is 4.01% (inactive).

Consider `COC(=O)c1ccc(N(CC(=O)NC2CCCC2)C(=O)CNC(=O)c2ccco2)cc1`, for which the inhibition was 13.6% (inactive).

As to `CCOC(=O)C(CCOc1cccc(CC)c1)C(=O)OCC`, the inhibition was 9.83% (inactive).

On to `Cc1csc(NC(=O)C2CCCN2C(=O)OCC(C)C)n1` (centres undefined), for which the inhibition was -7.74% (inactive).

Turning to `COc1ccccc1CNC(=O)C1CCCN(S(=O)(=O)c2cccc3cccnc23)C1` (centres undefined), the inhibition is 5.61% (inactive).

As to `CN1C(C)(C)CC(NC(=O)CCC(=O)NC2CC(C)(C)N(C)C(C)(C)C2)CC1(C)C`, the inhibition is 9.95% (inactive).

For `Cc1c(C(=O)N2CC(C)OC(C)C2)sc2nc(-c3ccccc3)cn12` (centres undefined), the inhibition is 11% (inactive).

On to `COc1ccccc1N1CCN(c2nc3ccccc3n3nnnc23)CC1`, for which the inhibition is -4.06% (inactive).

As to `O=C(O)c1cccc2c1C(=O)N(C1CCCCC1)C2`, the inhibition was 16.2% (inactive).

For `CC12CCC(C(=O)N3CCN(c4ncccn4)CC3)(c3nc4ccccc4nc31)C2(C)C` (centres undefined), the inhibition was 20.7% (inactive).

Regarding `Cc1c(C(=O)N2CCCc3ccccc32)sc2nc(-c3ccccc3)cn12`, the inhibition is 16% (inactive).

On to `CCCCCn1c(SCCC(C)C)nc2c1c(=O)[nH]c(=O)n2C`, for which the inhibition is 4.81% (inactive).

In the case of `Cc1nn(C(=O)c2ccoc2C)c(N)c1-c1ccccc1`, the inhibition is 10.4% (inactive).

Regarding `COc1ccccc1CNCc1cccs1`, the inhibition was -3.09% (inactive).

Take `COc1ccccc1CNC(=O)C1CCN(S(C)(=O)=O)CC1`: the inhibition is 35.9% (active).

With `CCOC(=O)c1oc2ccccc2c1NC(=O)c1cccs1`, the inhibition is 0.31% (inactive).

Regarding `FC(F)(F)c1cccc(Nc2ncnc3ccccc23)c1`, the inhibition was 13.9% (inactive).

As for `CC1CCCN(C(=O)Cn2c(=O)oc3ccccc32)C1` (centres undefined), the inhibition was -0.77% (inactive).

For the compound `CCOc1ccc(CNC(=O)C2CC(=O)N(C3CCCC3)C2)cc1OC` (centres undefined), the inhibition was 18.4% (inactive).

With `COc1ccc(NC(=O)CCNC(=O)Cn2ccc3ccccc3c2=O)c(OC)c1`, the inhibition is 29.1% (inactive).

In the case of `Cc1ccc(C)c(N2CCN(S(=O)(=O)c3ccc4c(c3)oc(=O)n4C)CC2)c1`, the inhibition was 3.29% (inactive).

With `COC(=O)N1CN(C(=O)OC)CN(C(=O)OC)C1`, the inhibition is 4.11% (inactive).

With `Cc1onc(-c2ccccc2Cl)c1C(=O)NCCn1ccc2ccccc21`, the inhibition is 7.02% (inactive).

For the compound `CCOc1cc2c(cc1OCC)C(C(=O)O)C(c1ccc(OC)c(O)c1)N(C)C2=O` (centres undefined), the inhibition was 16.6% (inactive).

In the case of `CC(C)CCNC(=O)CN(C(=O)Cn1nnc(-c2ccc(F)cc2)n1)C1CCCC1`, the inhibition was 0.465% (inactive).

For the compound `COc1ccccc1-c1cc(C(=O)NCCCn2ccnc2)no1`, the inhibition was 1.27% (inactive).

As for `COc1cccc(NC(=O)c2ccccc2SC)c1`, the inhibition was 12.3% (inactive).

As usually defined, the inhibition is the change of the read-out against control, counted positive when it falls.
